Active and inactive are the calls of the source. The rule behind the calls is not given here.
Assays:
Hamster [1] = test: Interruption of pregnancy in hamster at 1 mg, sc administered on day 3 of pregnancy; assay type: functional, organism-based; conditions: Cricetinae
In short: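 Pregnant hamsters, ten per compound. A single 1 mg per animal dose is given subcutaneously in ethanol on day 3 of pregnancy, and interruption of pregnancy is scored (modified Giannina method).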

Cricetinae = test: Induction of uterus contraction in hamster at 20 ug; assay type: functional, tissue-based
In short: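 Isolated hamster uterine strip in vitro, Holton method; compound added at 20 µg and scored for oxytocin-like contractile activity.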

Gerbillinae [2] = test: (§1) Inhibition of PGE2-induced colon smooth muscle contraction in gerbil at 20 ug/15 ml pretreated for 30 seconds followed by PGE2-challenge measured after 90 seconds relative to control; assay type: functional
In short: (§2)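 Isolated colon smooth muscle from male gerbils in a chamber (Holton method). Compound is introduced at the stated level per 15 mL; 30 s later 40 ng PGE2 is added. Antagonism is read as % inhibition of the PGE2 response.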

Gerbillinae [3] = test: (§3) Inhibition of PGE2-induced colon smooth muscle contraction in gerbil at 40 ug/15 ml pretreated for 30 seconds followed by PGE2-challenge measured after 90 seconds relative to control; assay type: functional; in short: as §2
Gerbillinae [4] = test: (§4) Inhibition of PGE2-induced colon smooth muscle contraction in gerbil at 80 ug/15 ml pretreated for 30 seconds followed by PGE2-challenge measured after 90 seconds relative to control; assay type: functional; in short: as §2
Gerbillinae [5] = test: (§5) Inhibition of PGE2-induced colon smooth muscle contraction in gerbil at 125 ug/15 ml pretreated for 30 seconds followed by PGE2-challenge measured after 90 seconds relative to control; assay type: functional; in short: as §2
Gerbillinae [6] = test: Inhibition of PGE2-induced colon smooth muscle contraction in gerbil at […] pretreated for 30 seconds followed by PGE2-challenge measured after 90 seconds; assay type: functional; in short: as §2
Hamster [7] = test: Interruption of pregnancy in hamster at 12.5 ug, sc administered on day 3 of pregnancy relative to control; assay type: functional, Cricetinae
[8] = as §1; assay type: functional, Gerbillinae; in short: as §2
[9] = as §3; assay type: functional, Gerbillinae; in short: as §2
[10] = as §4; assay type: functional, Gerbillinae; in short: as §2
[11] = as §5; assay type: functional, Gerbillinae; in short: as §2

Compound	Activity (Hamster [1])	Activity (Cricetinae)	also measured
CCCCC[C@@H](O)/C=C/[C@@H](CO)[C@H](CO)CCCCCCC(=O)OC	inactive	inactive	inhibition (Gerbillinae [2]): inactive; inhibition (Gerbillinae [3]): inactive; inhibition (Gerbillinae [4]): inactive; inhibition (Gerbillinae [5]): inactive
CCCCC[C@](C)(O)/C=C/[C@H]1COC(=O)[C@@H]1CCCCCCC(=O)OC (racemic)	inactive	inactive	inhibition (Gerbillinae [6]): inactive
CCCCC[C@H](O)/C=C/[C@@H]1[C@@H](C/C=C\CCCC(=O)O)[C@@H](O)C[C@H]1O [DINOPROST]	–	–	Activity (Hamster [7]): 100%
CCCCC[C@@H](O)/C=C/[C@H]1COC(=O)[C@@H]1CCCCCCC(=O)OC (single isomer, unassigned)	inactive	inactive	–
CCCCC[C@H](O)/C=C/[C@@H](CO)[C@H](CO)CCCCCCC(=O)OC	inactive	inactive	inhibition (INH) [8]: 0%; inhibition (INH) [9]: 14%; inhibition (INH) [10]: 26%; inhibition (INH) [11]: 41%
CCCCC[C@H](O)/C=C/[C@H]1COC(=O)[C@@H]1CCCCCCC(=O)OC (racemic)	inactive	inactive	–
CCCCC[C@@](C)(O)/C=C/[C@H]1COC(=O)[C@@H]1CCCCCCC(=O)OC (racemic)	inactive	inactive	inhibition (Gerbillinae [6]): inactive

— ChEMBL document CHEMBL3244085, “Synthesis and biological evaluation of 10-oxa-11-deoxyprostaglandin E1 and 10-nor-9,11-secoprostaglandin F1 and their derivatives” (1978)
